PMC12377326 (RSC Advances, 2025)
Values joined by “and” are separate entries in the source; they are usually repeats but may differ in a detail not shown here. Equal values may be shown once.

What was measured:
hCA I = hCA I (Homo sapiens, UniProt P00915); assay: hCA I counterscreen; type: biochemical; settings: for S I = (IC50 hCA I, nM)/(IC50 hCA IX, nM): selectivity for CA IX over CA I
Outline: (§1)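 Recombinant human enzymes, >95% pure: hCA I (Ala2–Phe261) for line 1 and hCA II (Ser2–Lys260) for line 2. Run under the same conditions as the hCA IX assay at 25 °C. IC50 is the mean ± SD, n = 3. Where solubility prevented a full titration, IC50 was extrapolated from the linear range of the curve. Selectivity index = IC50 (hCA I or hCA II, nM)/IC50 (hCA IX, nM).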

hCA II = hCA II (Homo sapiens, UniProt P00918); assay: hCA II counterscreen; type: biochemical; settings: for S II = (IC50 hCA II, nM)/(IC50 hCA IX, nM): selectivity for CA IX over CA II
Outline: as §1

hCA IX [1] = target: T1, hCA IX (Homo sapiens, UniProt Q16790); assay: Steady-state CO2-hydrase enzyme kinetics; type: biochemical; settings: Lineweaver–Burk and Michaelis–Menten plots; unchanged Km, reduced Vmax
hCA IX [2] = target: T1, hCA IX; assay: biochemical; settings: stopped-flow CO2-hydrase assay

hCA I, sequence (P00915 2-261): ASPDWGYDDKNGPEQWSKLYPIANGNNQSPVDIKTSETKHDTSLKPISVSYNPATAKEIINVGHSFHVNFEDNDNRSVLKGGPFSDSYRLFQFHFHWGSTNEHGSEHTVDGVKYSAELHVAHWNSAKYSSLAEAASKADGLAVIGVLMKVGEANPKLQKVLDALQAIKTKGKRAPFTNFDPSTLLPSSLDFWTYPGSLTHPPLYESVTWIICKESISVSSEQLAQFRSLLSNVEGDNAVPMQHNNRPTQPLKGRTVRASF

SMILES | IC50 (hCA I) | S I = (IC50 hCA I, nM)/(IC50 hCA IX, nM) (hCA I) | S I = (IC50 hCA I, nM)/(IC50 hCA IX, nM) (hCA I; listed as palustric) | IC50 (hCA II) | S II = (IC50 hCA II, nM)/(IC50 hCA IX, nM) (hCA II) | S II = (IC50 hCA II, nM)/(IC50 hCA IX, nM) (hCA II; listed as palustric) | mode of inhibition (hCA IX [1]) | IC50 (hCA IX [2]; IC50 CA IX (printed in μM), mean ± SD) | IC50 (hCA IX [2]; IC50 hCA IX, pH 7.4, 25 °C, mean ± SD (n = 3)) | S I = (IC50 hCA I, nM)/(IC50 hCA IX, nM) (hCA I; listed as pimaric) | S II = (IC50 hCA II, nM)/(IC50 hCA IX, nM) (hCA II; listed as pimaric)
CC(C)C1=CC2=C(CC1)[C@@]1(C)CCC[C@@](C)(C(=O)O)[C@@H]1CC2 [Palustric acid, palustric acid] | 2.25 ± 0.2 µM | 7.8 | ≈ 8 | 1.45 ± 0.12 µM | 5.0 | ≈ 5 | non-competitive |  |  |  | 
C=C[C@@]1(C)C=C2CC[C@@H]3[C@](C)(CCC[C@@]3(C)C(=O)O)[C@H]2CC1 [Pimaric acid, pimaric acid] | 2.7 ± 0.25 µM | 7.9 |  | 1.62 ± 0.13 µM | 4.8 |  | non-competitive | 0.341 ± 0.0064 µM | 0.341 ± 0.00637 µM | ≈ 8 | ≈ 5
CC(C)C1=CC[C@H]2C(=C1)CC[C@@H]1[C@]2(C)CCC[C@@]1(C)C(=O)O [Levopimaric acid, levopimaric acid] | 1.5 ± 0.12 µM | 10 and 10.2 |  | 0.68 ± 0.05 µM | 4.6 |  | non-competitive |  |  |  | 
